# Reference: ChEMBL document CHEMBL1143122, “Novel analogs of D-e-MAPP and B13. Part 1: synthesis and evaluation as potential anticancer agents” (Bioorg Med Chem, 2008)
# Key:
# SNB-75 = experiment: Antiproliferative activity against human SNB75 cells after 48 hrs; type: functional; settings: SNB-75, 48 h
# Procedure, shortened: (§1)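 NCI 60-cell screen. Cells were grown in RPMI 1640 with 5% FBS and 2 mM L-glutamine, then plated at 5,000–40,000 cells/well according to doubling time and preincubated for 24 h at 37 °C in 5% CO2. Compounds were dissolved in DMSO at 400× the top final concentration and tested at five 10-fold dilutions from 10−4 to 10−8 M for 48 h. Growth was read spectrophotometrically; GI50 is 50% net protein reduction.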
# HCT-116 = experiment: Antiproliferative activity against human HCT116 cells after 48 hrs; type: functional; settings: HCT-116, 48 h; procedure, shortened: as §1
# LOX IMVI = experiment: Antiproliferative activity against human LOXIMVI cells after 48 hrs; type: functional; procedure, shortened: as §1
# SW-620 = experiment: Antiproliferative activity against human SW620 cells after 48 hrs; type: functional; settings: SW-620, 48 h
# Procedure, shortened: (§2)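 NCI 60-cell-line screen. Lines grown in RPMI 1640 with 5% fetal bovine serum and 2 mM L-glutamine, plated at 5,000–40,000 cells/well according to doubling time, left 24 h at 37 °C in 5% CO2. Drug stocks in DMSO at 400-fold the top final concentration. Five 10-fold dilutions, 10−4 to 10−8 M, incubated 48 h. Growth read spectrophotometrically as net protein; GI50 taken as 50% reduction.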
# SK-MEL-2 = experiment: Antiproliferative activity against human SKMEL2 cells after 48 hrs; type: functional; settings: SK-MEL-2, 48 h; procedure, shortened: as §1
# Malme-3M = experiment: Antiproliferative activity against human MALME3M cells after 48 hrs; type: functional; procedure, shortened: as §1
# NCI-H522 = experiment: Antiproliferative activity against human NCI-H522 cells after 48 hrs; type: functional; settings: NCI-H522, 48 h; procedure, shortened: as §1
# IGROV-1 = experiment: Antiproliferative activity against human IGROV1 cells after 48 hrs; type: functional; settings: IGROV-1, 48 h; procedure, shortened: as §1
# HOP-62 = experiment: Antiproliferative activity against human HOP62 cells after 48 hrs; type: functional; settings: HOP-62, 48 h; procedure, shortened: as §1
# K562 = experiment: Antiproliferative activity against human K562 cells after 48 hrs; type: functional; settings: K562, 48 h; procedure, shortened: as §1
# OVCAR-8 = experiment: Antiproliferative activity against human OVCAR8 cells after 48 hrs; type: functional; settings: OVCAR-8, 48 h; procedure, shortened: as §1
# SN12C = experiment: Antiproliferative activity against human SN12C cells after 48 hrs; type: functional; procedure, shortened: as §1
# 786-0 = experiment: Antiproliferative activity against human 786-0 cells after 48 hrs; type: functional; settings: 786-0, 48 h; procedure, shortened: as §1
# TK-10 = experiment: Antiproliferative activity against human TK10 cells after 48 hrs; type: functional; settings: TK-10, 48 h; procedure, shortened: as §2
# A498 = experiment: Antiproliferative activity against human A498 cells after 48 hrs; type: functional; settings: A498, 48 h; procedure, shortened: as §1
# [1] = Antiproliferative activity against human […] cells after 48 hrs; type: functional; procedure, shortened: as §1
# SK-MEL-5 = experiment: Antiproliferative activity against human SKMEL5 cells after 48 hrs; type: functional; settings: SK-MEL-5, 48 h; procedure, shortened: as §1
# ACHN = experiment: Antiproliferative activity against human ACHN cells after 48 hrs; type: functional; procedure, shortened: as §1
# MCF7 = experiment: Drug level in human MCF7 cells at 10 uM per 10^6 cells after 0.5 hrs; type: ADME, cell-based; settings: mcf7, 0.5 h
# Procedure, shortened: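 MCF7 cells kept in RPMI 1640 with 10% fetal calf serum at 37 °C, 5% CO2, then treated with 10 μM analog. Intracellular analog measured over time by HPLC-MS in positive-ion MRM mode. Quantified against calibration curves made by spiking an artificial matrix with standards plus internal standard, using analyte/IS peak-area ratios and linear regression. Reported as pmol per 1×10^6 cells.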
# KM12 = experiment: Antiproliferative activity against human KM12 cells after 48 hrs; type: functional; settings: Homo sapiens, KM12, 48 h; procedure, shortened: as §1
# [2] = Antiproliferative activity against human HL60(TB) cells after 48 hrs; type: functional, HL-60(TB); settings: HL-60, 48 h
# Procedure, shortened: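 NCI 60-line panel screen: cells grown in RPMI 1640 with 5% fetal bovine serum and 2 mM L-glutamine, plated at 5,000–40,000 cells/well by doubling time, and preincubated 24 h at 37 °C in 5% CO2. Drugs were solubilised in DMSO at 400-fold the final maximum and tested at five 10-fold dilutions from 10−4 to 10−8 M for 48 h. Net protein was read spectrophotometrically, and the concentration giving 50% reduction was reported as log10 GI50.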
# HCC 2998 = experiment: Antiproliferative activity against human HCC2998 cells after 48 hrs; type: functional; settings: HCC 2998, 48 h; procedure, shortened: as §1
# NCI-H460 = experiment: Antiproliferative activity against human NCI-H460 cells after 48 hrs; type: functional; settings: NCI-H460, 48 h; procedure, shortened: as §1
# SF-295 = experiment: Antiproliferative activity against human SF295 cells after 48 hrs; type: functional; settings: SF-295, 48 h; procedure, shortened: as §1
# UACC-62 = experiment: Antiproliferative activity against human UACC62 cells after 48 hrs; type: functional; settings: UACC-62, 48 h; procedure, shortened: as §2
# [3] = read-out: Log LC50 (the source's name) (converted)
smiles,measurement,setting,value
C[C@H](NC(=O)CCCCCCCCCCCCCCC[n+]1ccccc1)[C@H](O)c1ccccc1.[Br-],GI50,SNB-75,1.7 µM
same,CC50,SNB-75; [3],38 µM
same,TGI,SNB-75; read-out: Log TGI (converted),11.2 µM
same,GI50,HCT-116,3.47 µM
same,LC50,HCT-116,38.9 µM
same,TGI,HCT-116; read-out: Log TGI (converted),14.8 µM
same,GI50,LOX IMVI,4.07 µM
same,LC50,LOX IMVI,44.7 µM
same,TGI,LOX IMVI; read-out: Log TGI (converted),14.8 µM
same,GI50,SW-620,6.92 µM
same,LC50 (concentration killing 50% of cells),SW-620,45.7 µM
same,TGI,SW-620; read-out: Log TGI (converted),20 µM
same,GI50,SK-MEL-2,2.88 µM
same,LC50,SK-MEL-2,60.3 µM
same,TGI,SK-MEL-2; read-out: Log TGI (converted),7.41 µM
same,GI50,Malme-3M,2.45 µM
same,LC50,Malme-3M,20 µM
same,TGI,Malme-3M; read-out: Log TGI (converted),5.89 µM
same,GI50,NCI-H522,2.04 µM
same,CC50,NCI-H522; [3],50.1 µM
same,TGI,NCI-H522; read-out: Log TGI (converted),13.2 µM
same,GI50,IGROV-1,3.16 µM
same,LC50,IGROV-1,57.5 µM
same,TGI,IGROV-1; read-out: Log TGI (converted),15.8 µM
same,GI50,HOP-62,7.08 µM
same,CC50,HOP-62; [3],44.7 µM
same,TGI,HOP-62; read-out: Log TGI (converted),20.4 µM
same,GI50,K562,0.912 µM
same,LC50,K562,77.6 µM
same,TGI,K562; read-out: Log TGI (converted),15.8 µM
same,GI50,OVCAR-8,3.89 µM
same,CC50,OVCAR-8; [3],> 100 µM
same,TGI,OVCAR-8; read-out: Log TGI (converted),22.9 µM
same,GI50,SN12C,3.47 µM
same,LC50 (50% net cell kill),SN12C,47.9 µM
same,TGI,SN12C; read-out: Log TGI (converted),14.8 µM
same,GI50,786-0,10.2 µM
same,CC50,786-0; [3],49 µM
same,TGI,786-0; read-out: Log TGI (converted),22.4 µM
same,GI50,TK-10,14.5 µM
same,CC50,TK-10; [3],56.2 µM
same,TGI,TK-10; read-out: Log TGI (converted),28.2 µM
same,GI50,A498,17.8 µM
same,CC50,A498; [3],57.5 µM
same,TGI,A498; read-out: Log TGI (converted),32.4 µM
same,GI50,[1],3.63 µM
same,LC50,[1],42.7 µM
same,TGI,[1]; read-out: Log TGI (converted),14.8 µM
same,GI50,SK-MEL-5,1.62 µM
same,CC50,SK-MEL-5; [3],9.55 µM
same,TGI,SK-MEL-5; read-out: Log TGI (converted),3.89 µM
same,GI50,ACHN,21.9 µM
same,CC50,ACHN; [3],91.2 µM
same,TGI,ACHN; read-out: Log TGI (converted),44.7 µM
same,Drug uptake,MCF7,800 pmol
same,GI50,KM12,2.75 µM
same,CC50,KM12; [3],36.3 µM
same,TGI,KM12; read-out: Log TGI (converted),11.5 µM
same,GI50,[2],1.48 µM
same,LC50,[2],31.6 µM
same,TGI,[2]; read-out: Log TGI (converted),4.37 µM
same,GI50,HCC 2998,1.55 µM
same,CC50,HCC 2998; [3],30.9 µM
same,TGI,HCC 2998; read-out: Log TGI (converted),7.41 µM
same,GI50,NCI-H460,2.82 µM
same,CC50,NCI-H460; [3],41.7 µM
same,TGI,NCI-H460; read-out: Log TGI (converted),13.2 µM
same,GI50,SF-295,14.5 µM
same,LC50,SF-295,53.7 µM
same,TGI,SF-295; read-out: Log TGI (converted),27.5 µM
same,GI50,UACC-62,1.86 µM
same,LC50,UACC-62,25.1 µM
same,TGI,UACC-62; read-out: Log TGI (converted),5.75 µM
